Source: ChEMBL document CHEMBL4513216, “Probing the Open Global Health Chemical Diversity Library for Multistage-Active Starting Points for Next-Generation Antimalarials” (ACS Infect Dis, 2020)

Assay: Toxicity liver stage against HepG2, at 10uM
Type: cell-based
Design: test concentration 10 uM, cell line HepG2-A16-CD81EGFP
Conditions: human, HepG2-A16-CD81EGFP cells; read-out: INHIBITION
In short: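 Uninfected HepG2-A16-CD81EGFP cells, 3 × 10^3 per well, 1536-well, plated on prespotted compound at 10 μM final, parasite-free screening media added to match infected plates; puromycin 10 μM positive, DMSO 0.5% negative; run in parallel with 48 h PbLuc assay at 37 °C, 5% CO2; viability by CellTiter-Glo luminescence, normalized to controls.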
Compound `O=C(NC[C@H]1OC[C@@H](NC2CCNCC2)[C@@H]1O)C1CCCC1` has a cytotoxicity at 10 µM of -10.5%. With `CC(NC(=O)N1CCS(=O)(=O)CC1)c1c(F)cccc1Cl` (centres undefined) the cytotoxicity at 10 µM was 3.54%. In the case of `CC(C)(C)C(=O)CN1Cc2ccccc2NCCC1=O`, the cytotoxicity at 10 µM is reported as -3.19%. For `Cc1ccccc1OCCCC(=O)NCC1CN(C)CCO1` (centres undefined), the cytotoxicity at 10 µM was -8.69%. With `Oc1cc(-c2cccs2)nc(C2CCCN(CC3=CCCOC3)C2)n1` (centres undefined) the cytotoxicity at 10 µM was -5.56%. For `Cc1nn(C)c(N(C)C)c1CNCc1cccc(CN(C)C)c1`, the cytotoxicity at 10 µM was -3.01%. With `CCc1nnc(CN2CCC3(CCC(=O)N(C4CCCC4)C3)CC2)o1` the cytotoxicity at 10 µM was -5.16%. Work on `CCn1ccc(-c2nnc(SCC(=O)Nc3ccc(C)cc3)n2CC)n1` yielded a cytotoxicity at 10 µM of 5.11%. `Cc1ccccc1C1(O)CCN(C(=O)CCc2cn3ccccc3n2)C1` (centres undefined) gave a cytotoxicity at 10 µM of -3.18%. With `Cc1ccc(CNC(=O)Nc2nncs2)cn1` the cytotoxicity at 10 µM was -9.12%. Compound `N#Cc1c(C2CC2)cc(-c2ccc(O)cc2)nc1N` has a cytotoxicity at 10 µM of -4.72%. `CCNC(=O)N1C[C@@H]2OCC(=O)N(CC3CCCCC3)[C@@H]2C1` showed a cytotoxicity at 10 µM of -4.04%. `O=C(NCCCn1cccn1)C1COCC(=O)N1Cc1ccccc1` (centres undefined) gave a cytotoxicity at 10 µM of -8.57%. Work on `Cc1c[nH]c(CN2CCOC(c3ccc(Cl)cc3)C2)c(C)c1=O` (centres undefined) yielded a cytotoxicity at 10 µM of 13.4%. Work on `CN(C)[C@H]1CN(C(=O)CCc2cccc(F)c2)C[C@@H]1C1CC1` yielded a cytotoxicity at 10 µM of -1.1%. Work on `O=C(c1cc(Cl)c2c(c1)OCO2)N1CCCC(n2ccnc2)C1` (centres undefined) yielded a cytotoxicity at 10 µM of -6.93%. Work on `CCc1cnc(N2C[C@H]3CN(Cc4ccc(OC)cc4)C(=O)[C@H]3C2)nc1` yielded a cytotoxicity at 10 µM of 11.6%. Work on `Cn1cc(C(=O)CC2CCCN2C(=O)c2n[nH]c3ccccc23)cn1` (centres undefined) yielded a cytotoxicity at 10 µM of -0.842%. `CN1N=C(C(=O)N(Cc2ccco2)C2CC2)CCC1=O` gave a cytotoxicity at 10 µM of -2.62%. Work on `Cc1cccc(NC(=O)N2CCC(CO)(Nc3ccccc3)CC2)c1` yielded a cytotoxicity at 10 µM of 0.045%. `CC(C)CCC(=O)N1C[C@H]2CCN[C@H]2C1` gave a cytotoxicity at 10 µM of 2.82%. Work on `CCNc1ccnc(N2Cc3cnc(CC(C)C)nc3C2)n1` yielded a cytotoxicity at 10 µM of 10.4%. In the case of `Cn1nc(-c2cccs2)cc1[C@H]1CN2CC[C@H]1C[C@@H]2CN`, the cytotoxicity at 10 µM is reported as 5.88%. With `Cc1nn2c(NC(=O)CSc3nccn3C)csc2nc1=O` the cytotoxicity at 10 µM was 9.71%. Work on `CN(Cc1ccccn1)C(C(=O)O)c1ccc2c(c1)OCO2` (centres undefined) yielded a cytotoxicity at 10 µM of 1.16%. `COc1cccc(F)c1-c1nc2c([nH]1)c(C1CC1)nn2C` gave a cytotoxicity at 10 µM of 0.271%. Compound `O=c1cc2c(nn1CN1CCN(c3ccccc3)CC1)CCC2` has a cytotoxicity at 10 µM of 7.13%. Work on `CCC[C@H]1CN(C(=O)c2ccc3[nH]c(CO)nc3c2)C[C@@H]1N` yielded a cytotoxicity at 10 µM of 3.96%. With `Cc1ccc(-c2ccnc(N[C@H]3COC[C@@H]3N3CCCCC3)n2)c(C)n1` the cytotoxicity at 10 µM was 3.46%. In the case of `N#CCCN1CCC(=Cc2ccccc2)CC1`, the cytotoxicity at 10 µM is reported as -2.75%. With `CC(C)(C)C(=O)N1CCCC1c1cc(CO)[nH]n1` (centres undefined) the cytotoxicity at 10 µM was 1.61%. Compound `CCNc1c(C#N)c(=O)n(C)c(=O)n1C` has a cytotoxicity at 10 µM of 0.504%. Compound `O=C(CCC1CCN(Cc2ccncc2)CC1)Nc1ccccc1Cl` has a cytotoxicity at 10 µM of -3.9%. For `Cc1cccnc1CNC(=O)NC(C)Cc1c(C)nn(C)c1C` (centres undefined), the cytotoxicity at 10 µM was 3.92%. For `CCc1nnc(Nc2cc(C)nc(C3CN(C(C)=O)CCO3)c2)s1` (centres undefined), the cytotoxicity at 10 µM was 4.74%. For `COc1ccc(C2CNCCN2C(=O)c2cccc3ncccc23)cc1` (centres undefined), the cytotoxicity at 10 µM was -8.73%. Compound `O=C(O)[C@H]1C[C@H](C(=O)NC2CC2)CN(Cc2ccc(-c3cc[nH]n3)s2)C1` has a cytotoxicity at 10 µM of 2.89%. Compound `CC(C)COCC1CN(Cc2ccco2)Cc2ncn(C)c21` (centres undefined) has a cytotoxicity at 10 µM of 4.24%. For `CCc1nnc2n1CCN(C(=O)c1ccnc(N(C)C)c1)C2`, the cytotoxicity at 10 µM was -21%. Compound `c1cc(CN2CCCC2)ccc1CNc1cncc2nnnn12` has a cytotoxicity at 10 µM of 3.99%. With `CCCSc1ncccc1C(=O)NCc1ccc(S(N)(=O)=O)cc1` the cytotoxicity at 10 µM was 6.02%. `Cc1[nH]ccc1C(=O)Nc1cccc(CN2CCC(O)CC2)c1` gave a cytotoxicity at 10 µM of 0.149%. Compound `CN(Cc1ccncc1)C(=O)[C@H]1CSCN1C(=O)OC(C)(C)C` has a cytotoxicity at 10 µM of -9.65%. With `CNC(=O)[C@@H]1C[C@H]2CN(Cc3ccc(C)o3)C[C@H]2N1C(C)=O` the cytotoxicity at 10 µM was -103%. Compound `COc1ccccc1C(=O)N(C)Cc1ncc(C)c(OC)c1C` has a cytotoxicity at 10 µM of 5.37%. Compound `Cc1ccc(CN2C[C@@H](c3ccccc3)[C@@]3(CCNC3=O)C2)o1` has a cytotoxicity at 10 µM of -119%. Compound `CC(=O)N1C[C@@H](F)[C@@H](OCc2nc3ccc(C#N)cc3[nH]2)C1` has a cytotoxicity at 10 µM of -0.302%. `Cc1nnc2n1CCN(CC(=O)NC(C)c1ccc3ccccc3c1)C2` (centres undefined) gave a cytotoxicity at 10 µM of -7.91%. With `O=C1NC2(CCc3ccccc31)CCN(C(=O)c1cccnc1)C2` (centres undefined) the cytotoxicity at 10 µM was 5.5%. Work on `CC(C)N1CCN(C(=O)Nc2cnc3c(cnn3C(C)C)c2)CC1` yielded a cytotoxicity at 10 µM of 6.23%. With `Cc1nc(C2CCCN2CCS(C)(=O)=O)no1` (centres undefined) the cytotoxicity at 10 µM was -5.07%. `O=C(Cc1ccsc1)N1CCOC(c2nc(-c3ncccn3)no2)C1` (centres undefined) showed a cytotoxicity at 10 µM of -7.83%. For `COCCCN(C)c1nc(-c2ccncc2)nc2c1CCN(C(C)=O)C2`, the cytotoxicity at 10 µM was -1.16%. Compound `Cc1ccc(-c2nc(CN3CCCC3Cn3cc(C)cn3)no2)cc1` (centres undefined) has a cytotoxicity at 10 µM of 4.07%.
